Screens as filed in PubChem.
Sampled rows, rich in hits. Any-hit rate of the full collection: about 4.9%.
STAT3 inh-1 – STAT3 signaling inhibition; U3A cells, IL-6 STAT3-luciferase reporter, luminescence; host cell line lacks STAT1; inhibition, % at 5.5 µM; 190,000 tested, 0.89% active;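 active = inhibition above the mean inhibition across all screened compounds plus 3 SD, cut at about 44% in these data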;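 note: 0% = DMSO only wells and 100% = 100 µM nifuroxazide control wells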
STAT1 inh – reduces IFN-gamma driven STAT1 reporter signal; inhibition, % at 5.5 µM; AID 920; 200,000 tested, 0.35% active; NIH 3T3 STAT1-luciferase reporter, luminescence;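 active = inhibition above a set limit, the mean inhibition across all tested compounds plus 3 SD, cut at about 34% in these data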;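 note: 0% = IFN-gamma with DMSO and 100% = IFN-gamma with 300 µM nifuroxazide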
NF-kB neuron act – compounds increasing NF-kB expression in human neuronal cells; NF-kB reporter expression; active compounds read high; fold change at 12.5 µM; 190,000 tested, 1.6% active; AID 1239; in the data active = fold change above about 3.3
STAT3 act – increases IL-6 driven STAT3 reporter signal; U3A cells, IL-6 STAT3-luciferase reporter, luminescence; 100% = signal with IL-6 EC80 alone; activation (% of control), % at 5.6 µM; 190,000 tested, 0.91% active; AID 871;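 active = activation above the screen-wide mean of compound activation plus 3 SD, cut at about 130% in these data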;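 note: 0% = background luminescence of wells with medium and substrate only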
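Test system: STAT3-luciferase reporter U3A cells; Detection: reporter luminescence signal; Times: 1 h compound pre-exposure, 6 h IL-6 stimulation, 37 °C; Benchmarks: IL-6-only high control; Also added: IL-6 stimulus at 33 ng/mL final.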
APP 5'UTR act – APP 5'UTR luciferase reporter activation; SH-SY5Y APP 5'UTR luciferase reporter, luminescence; zero percent = DMSO vehicle wells; activation, % at 2 µM; 190,000 tested, 1% active;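 active = activation above a set limit, based on mean plus 3 SD of controls, cut at about 140% in these data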
STAT1 act – activators of IFN-gamma induced STAT1 signaling | activation (% of control), % at 5.5 µM | 200,000 tested, 2.6% active | NIH 3T3 STAT1-luciferase reporter, luminescence; 100% = IFN-gamma alone, no compound;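 active = activation above the screen-wide mean activation plus 3 SD, cut at about 130% in these data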;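 note: raw ratio to IFN-gamma control signal so 100% means no change and 0% no light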
STAT3 inh-2 – STAT3 inhibition, confirmation assay; shares compounds with STAT3 inh-1; U3A cells, IL-6 STAT3 luciferase reporter, luminescence; cell line lacks STAT1; inhibition, % at 5.7 µM; 1,200 tested, 45% active;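 active = inhibition above the hit cutoff computed for the primary STAT3 screen, cut at about 44% in these data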;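 note: 0% = IL-6 plus DMSO and 100% = IL-6 plus nifuroxazide control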
NFkB inh 2 – inhibits NF-kappaB, counter-screen to STAT3 inhibitors; shares compounds with STAT3 inh-1; HEK293T NF-kB luciferase reporter, TNF-alpha induced; inhibition, % at 5.7 µM; 1,200 tested, 36% active; AID 1308;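 active = inhibition above the mean of solvent-only control wells plus 3 SD, cutoff set per campaign, cut at about 13% in these data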;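 note: 0% = TNF-alpha with DMSO and 100% = TNF-alpha with MG high control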
STAT1 inh STAT3c – inhibits STAT1, counter-screen to STAT3 inhibitors; shares compounds with STAT3 inh-1; 1,200 tested, 27% active; AID 1317; NIH 3T3 STAT1-luciferase reporter, IFN-gamma induced, luminescence; inhibition, % at 5.7 µM;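 active = inhibition above the mean plus 3 SD of solvent-only control wells, limit set per screening run, cut at about 16% in these data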;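 note: 0% = DMSO with IFN-gamma and 100% = nifuroxazide control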
Numbers without * were called inactive; . = not tested or not shown.

SMILES | STAT3 inh-1 | STAT1 inh | NF-kB neuron act | STAT3 act | APP 5'UTR act | STAT1 act | STAT3 inh-2 | NFkB inh 2 | STAT1 inh STAT3c
Cc1ccc(CNC(=O)c2cc3c(C)nc4ccccc4c3o2)cc1 | 54.5* | 22.9 | 0.42 | 58.7 | -6.8 | 79.5 | 42.8 | 8.7 | 23.6*
N#Cc1c(/N=C/c2cccs2)sc2c1CCCCC2 | 67.0* | -21.4 | 1.05 | 44.6 | 148.5* | 119.6 | 21.2 | -24.4 | -120.6
O=C(Nc1cccc(O)c1)c1noc2c1CCCCC2 | 83.1* | 9.3 | 3.13 | 31.5 | 114.0 | 91.5 | 72.1* | 28.9* | 6.0
Cc1nc(NCCc2ccc(S(N)(=O)=O)cc2)c2c(C)c(C)sc2n1 | 54.5* | 21.0 | 0.96 | 56.8 | 5.8 | 80.7 | 47.9* | 12.4 | 30.0*
CC(=O)OCc1c(C)cc(C)c(/C=C(/C#N)C(N)=O)c1C | -7.1 | -8.4 | 1.15 | 110.7 | 14.0 | 106.5 | . | . | .
Oc1c(C=Nc2cccnc2)sc2ccccc12 | -17.8 | 3.0 | 0.96 | 119.2 | 16.7 | 97.2 | . | . | .
CCCCn1c2c(c(=N)c3c1CCC3)CCC2 | 52.7* | 24.2 | 0.51 | 62.8 | 0.2 | 78.2 | 32.8 | -1.2 | 22.2*
CCCCCCn1c2c(c(=N)c3c1CCC3)CCC2 | 81.2* | 33.7 | 0.71 | 36.2 | 16.1 | 70.0 | 82.4* | 35.2* | 26.8*
COc1ccc2nc(NC(=O)c3ccoc3C)sc2c1 | 63.3* | -2.5 | 10.9* | 49.6 | 142.4* | 102.3 | 28.5 | -16.3 | -104.3
CCOc1ccc(S(=O)(=O)NCCCN2CCCC2=O)cc1 | 8.0 | -1.5 | 0.98 | 98.9 | -2.4 | 100.0 | . | . | .
O=C(Nc1cccc([N+](=O)[O-])c1)Nc1cccs1 | 9.6 | 17.1 | 1.09 | 93.3 | -0.7 | 83.2 | . | . | .
Cc1cc(/C=N/n2cnnc2)c(C)n1-c1ccc(OCc2ccc(Cl)cc2)cc1 | 77.1* | 19.3 | 0.46 | 36.8 | 42.3 | 82.4 | 60.6* | 17.5* | 15.4
CCCn1c(CN(C)Cc2ccccc2)nc2c1c(=O)n(C)c(=O)n2C | 46.0* | 20.1 | 0.66 | 64.1 | 7.3 | 81.5 | 28.5 | 4.4 | 14.3
Cc1ccc(COC(=O)c2nn(C)c(=O)c3ccccc23)cc1 | 52.0* | 20.0 | 0.86 | 60.2 | 4.5 | 81.1 | 46.6* | 17.3* | 20.7*
COc1cccc(COc2ncnc3sccc23)c1 | 0.3 | 2.5 | 1.11 | 104.9 | -2.6 | 97.5 | . | . | .
CNc1nc2c(c(=O)n(C)c(=O)n2C)n1Cc1ccccc1 | 54.9* | 16.0 | 0.82 | 59.4 | 2.8 | 85.4 | 34.4 | 13.3* | 18.1*
CC(C)(C)C(=O)Nc1cccc2[nH]ncc12 | 1.6 | -4.8 | 1.16 | 100.5 | 11.7 | 103.9 | . | . | .
Clc1ccc(OCc2cnc(Cl)s2)cc1 | 10.9 | -10.6 | 1.21 | 97.2 | 6.7 | 109.5 | . | . | .
CC1CN(Cc2nnc(-c3ccccc3)o2)CC(C)O1 (stereo unspecified) | 2.6 | -10.4 | 1.08 | 102.8 | -1.2 | 107.2 | . | . | .
Cc1ccc(C)n1-c1ccc(-c2ccnc(N)n2)cc1 | 44.8* | -9.3 | 0.93 | 65.9 | -4.4 | 108.3 | 2.6 | -3.8 | -28.4
CC(C)CCN1CCN(C2CSCCSC2)CC1CCO (stereo unspecified) | 6.1 | -4.9 | 1.04 | 96.7 | -12.2 | 102.7 | . | . | .
Cc1cnc(NC(=O)C2COc3ccccc3O2)s1 (stereo unspecified) | 71.4* | -7.3 | 2.62 | 45.1 | 144.1* | 106.6 | 40.7 | -28.6 | -96.6
Cc1ccc(-c2cc(-c3ccccc3)no2)c(O)c1 | 49.3* | -13.9 | 3.67* | 55.8 | 276.1* | 112.7 | 6.9 | 18.5* | -20.5
CCCc1nnc(NC(=O)CCC(=O)N2CCN(CCOc3ccc(C)cc3)CC2)s1 | 49.8* | 9.9 | 0.74 | 61.9 | 12.0 | 90.9 | 40.2 | 1.9 | 0.5
Cc1ccc2nc(SCC(=O)Nc3ccc(F)c([N+](=O)[O-])c3)[nH]c2c1 | 0.5 | 6.6 | 1.08 | 98.3 | 1.7 | 94.0 | . | . | .
SMILES | STAT3 inh-1 | STAT1 inh | NF-kB neuron act | STAT3 act | APP 5'UTR act | STAT1 act | STAT3 inh-2 | NFkB inh 2 | STAT1 inh STAT3c
Cc1cc(Cl)ccc1OCCCC(N)=O | 12.1 | 0.1 | 0.94 | 94.6 | -5.8 | 100.0 | . | . | .
CN(C)S(=O)(=O)c1ccc(C(=O)Nc2nc(-c3cc4ccccc4o3)cs2)cc1 | 52.9* | 15.3 | 1.4 | 57.6 | 57.8 | 86.1 | 75.8* | 20.2* | 16.3*
COC(=O)c1ccc(NC(CC(C)C)C(=O)OC)c([N+](=O)[O-])c1 (stereo unspecified) | -0.8 | -6.6 | 1.26 | 98.5 | 1.4 | 105.9 | . | . | .
CN(c1ccc(C(=O)N2CCN(Cc3ccc4c(c3)OCO4)CC2)cc1)S(=O)(=O)c1ccccc1 | 48.8* | 7.9 | 0.79 | 59.9 | 6.9 | 92.7 | 41.3 | 11.1 | 6.1
O=C(NC1c2ccccc2-c2ccccc21)N1CCCCC1 | 51.7* | -1.5 | 1.09 | 61.3 | 7.0 | 101.4 | 34.9 | 17.2* | 3.2
CCOC(=O)C(=O)Nc1cc(C)on1 | 9.6 | 7.5 | 1.19 | 93.3 | 34.0 | 92.0 | . | . | .
CC(=O)Nc1ccc(C(=O)OCc2ccccc2Cl)cc1 | 7.6 | -20.8 | 1.55 | 89.7 | -5.5 | 119.0 | . | . | .
COCCn1c(=NC(=O)C(C)(C)C)sc2cc([N+](=O)[O-])ccc21 | 10.7 | 5.6 | 1.12 | 93.7 | -20.4 | 95.0 | . | . | .
Nc1nc(SCC(=O)Nc2cc(C(F)(F)F)ccc2N2CCOCC2)n[nH]1 | 6.1 | 3.1 | 1.54 | 99.0 | -8.4 | 98.6 | . | . | .
NC(=S)n1[nH]c(-c2ccc([N+](=O)[O-])cc2)c(N=Nc2ccc(Cl)cc2)c1=O | 61.1* | 27.2 | 0.57 | 51.4 | -30.4 | 73.0 | 53.7* | 13.5* | 36.8*
O=S(=O)(c1ccc(N2CCCC2)cc1)C(F)(F)F | 43.6* | 7.1 | 1.29 | 65.9 | 3.0 | 95.5 | 10.3 | -7.7 | -8.7
CS(=O)(=O)N1CCC(C(=O)NCc2ccc(F)cc2)CC1 | 2.2 | 4.4 | 1.05 | 102.2 | 2.7 | 93.4 | . | . | .
O=C1c2ccccc2C(=O)N1Cc1ccco1 | 1.2 | 0.5 | 1.21 | 101.8 | 10.9 | 97.4 | . | . | .
CC(=Nc1ccccc1)C1=C(O)COC1=O | 5.0 | -6.6 | 1.2 | 102.2 | 5.0 | 106.1 | . | . | .
Cc1nnc(SCc2ccc([N+](=O)[O-])cc2)o1 | 18.8 | -0.1 | 1.14 | 88.4 | 22.1 | 100.0 | . | . | .
O=[N+]([O-])c1ccc2nc(-c3ccc(OC(F)F)cc3)cn2c1 | 65.7* | -21.2 | 3.5* | 45.9 | 82.1 | 119.8 | 36.4 | -30.0 | -87.0
CC(=O)NC(Cc1cccc(C)c1)C(=O)NC1CCN(C(=O)c2ccc([N+](=O)[O-])cc2)CC1 (stereo unspecified) | -1.0 | -0.4 | 1.32 | 101.5 | 8.6 | 100.3 | . | . | .
